Compound activity deposited in PubChem BioAssay by several laboratories.
CYP2C19 act – activators of human cytochrome P450 2C19; P33261; recombinant CYP2C19, luciferin-H EGE luminescence; stronger effect = higher value; 0 = fully inhibited enzyme, 1 = untreated enzyme; activation factor at 5 µM; 96,000 tested, under 10 active; AID 1025;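 active = activation factor of at least 2 at 5 µM in the primary screen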;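 also: 0 = wells with 2.5 mM tranylcypromine and 1 = vehicle-only wells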
Rev-RRE block – HIV Rev-RRE protein-RNA interaction inhibition. Rev peptide-RRE RNA binding, FRET. actives 0.79% (n = 97,000). inhibition, % at 8 µM. AID 704. P05866;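 active = inhibition above the screen-wide mean plus 3 SD, cut at about 35% in these data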;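 also: 0% = median DMSO wells and 100% = median Neomycin B control wells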
Target sequence (P05866 whole entry, looked up): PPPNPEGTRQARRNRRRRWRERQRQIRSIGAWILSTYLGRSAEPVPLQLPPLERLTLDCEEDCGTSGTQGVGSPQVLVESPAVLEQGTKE
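assay system = Cy5-tagged RRE RNA duplex with fluorescein-tagged Rev peptide | incubation = 5 + 15 min at 25 °C | also added = labelled Rev peptide | measure = % inhibition of FRET ratio versus controls | benchmarks = DMSO wells as 0% and neomycin B wells as 100% inhibition | measured by = FRET fluorescence readout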
CYP2C9 inh – human CYP2C9 inhibition; actives 20% (n = 96,000); inhibition, % at 5 µM; CYP2C9 Supersomes, luciferin-H conversion, luminescence;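 active = blocking of liver enzyme CYP2C9 beyond about 50% at 5 µM, limit read from the data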
Target sequence (P11712 whole entry, looked up): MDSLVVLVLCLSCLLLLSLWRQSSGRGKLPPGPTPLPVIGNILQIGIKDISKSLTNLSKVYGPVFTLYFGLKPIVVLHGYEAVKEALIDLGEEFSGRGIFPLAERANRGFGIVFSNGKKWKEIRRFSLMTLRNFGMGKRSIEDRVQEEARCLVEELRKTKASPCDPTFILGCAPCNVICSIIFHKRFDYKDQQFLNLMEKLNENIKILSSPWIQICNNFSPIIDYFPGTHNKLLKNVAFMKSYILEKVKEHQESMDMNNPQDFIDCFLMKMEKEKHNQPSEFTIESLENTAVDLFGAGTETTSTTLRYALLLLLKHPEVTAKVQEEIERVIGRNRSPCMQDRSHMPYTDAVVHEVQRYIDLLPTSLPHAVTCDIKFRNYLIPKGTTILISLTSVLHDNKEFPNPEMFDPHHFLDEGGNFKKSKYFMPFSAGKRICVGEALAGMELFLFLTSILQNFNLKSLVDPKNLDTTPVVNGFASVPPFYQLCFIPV
CYP2C9 act – CYP2C9 (human) activation | recombinant CYP2C9, luciferin-H conversion, luminescence; stronger effect = higher value; factor 1 = untreated enzyme, 0 = blocked | actives 1.4% (n = 96,000) | activation factor at 5 µM | AID 1024;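 active = activation factor of 2 or more for CYP2C9 at a 5 µM dose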;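 also: 0 = sulfaphenazole-blocked wells and 1 = vehicle-only wells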
Cav32 inh – inhibitors of human Cav3.2 T-type calcium channel. actives 4% (n = 100,000). B-score at 10 µM. Cav3.2-expressing cells, Fluo-4 calcium fluorescence FDSS; stronger effect = lower value. O95180;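 active = single-dose well whose peak fluorescence ratio is a statistical outlier from its plate by either plate-standardised score or position-corrected B-score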
CYP2C19 inhib – human CYP2C19 inhibition | AID 778 | inhibition, % at 5 µM | CYP2C19 Supersomes, luciferin-H EGE luminescence, 30 min | P33261 | actives 21% (n = 96,000);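 active = CYP2C19 inhibition above a set limit at 5 µM in the primary screen, cut at about 50% in these data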;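 also: plate controls were negative control wells for no effect and 2.5 mM tranylcypromine positive control for full effect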
Active calls of the source: *; · = no result shown. This is a sample that favours compounds with a hit; in the whole collection about 27% have one here.

SMILES | CYP2C19 act | Rev-RRE block | CYP2C9 inh | CYP2C9 act | Cav32 inh | CYP2C19 inhib
COc1ccc(C(=O)Nc2ccc(Cl)c(Cl)c2)c(OC)n1 | 1 | 6.1 | -7.5 | 1.1 | -0.589 | -2.8
Cc1ccc2nc(Cl)c(CN(C(=O)c3cnccn3)C3CCCCC3)cc2c1 | 1 | 9.6 | 30.3 | 0.7 | -0.969 | -2.2
CC(C)C1O/C(=N/C(=O)Nc2ccc(Cl)c(Cl)c2)NC1=O (configuration not stated) | 0.9 | 16.1 | 6.8 | 0.9 | -5* | 7.1
O=c1[nH]c(CN(CCO)CCO)nc2c1C1(CCCCC1)Cc1ccccc1-2 | 1 | 3.0 | 14.5 | 0.9 | -10.6* | 3.8
C/C(CC(O)c1ccc2ccccc2n1)=N/O (configuration not stated) | 1 | 1.6 | 8.4 | 0.9 | 0.146 | 1.4
Cc1ccc(Nc2nc(N)nc(CN3CCN(c4ccccc4)CC3)n2)cc1Cl | 0.8 | 2.8 | 60.3* | 0.4 | -1.04 | 20.2
Cc1c(C#N)c2ccccc2n1CC(=O)N1CCc2ccccc2C1 | 1 | · | 27.8 | 0.7 | 0.082 | 0.3
Cc1cc(/C=N\O)c(C)n1-c1ccncc1 | 0.9 | 14.8 | -13.5 | 1.1 | · | 14.0
O=C(/C=C/c1ccc(Cl)cc1)NCCN1CCOCC1 | 0.9 | 1.6 | 11.0 | 0.9 | 0.566 | 5.6
N/C(Cc1ccc(Cl)cc1)=N\OC(=O)c1cccc2ccccc12 | 0.9 | 13.7 | -103.3 | 2* | -3.18 | 12.1
CC(C)(C)NC(=O)CN(C(=O)CNS(=O)(=O)c1ccccc1)c1ccc2c(c1)OCCO2 | 0.8 | 8.8 | 21.4 | 0.8 | -1.37 | 16.4
Cc1ccc(S(=O)(=O)N(CC(=O)N/N=C/c2cccc3c2OCCO3)c2ccccc2F)cc1 | 0.2 | -3.3 | 93.6* | 0.1 | -0.0684 | 82.2*
COCC(C)OC(=O)c1c(N)n(CC(C)C)c2nc3ccccc3nc12 (configuration not stated) | 0.8 | 6.1 | 49.8 | 0.5 | 0.0275 | 16.8
C=CCn1c(N)cc(=O)nc1SCC(=O)NC(C)c1ccccc1 (configuration not stated) | 0.5 | 5.0 | -16.1 | 1.2 | 0.609 | 51.7*
C/C(=N\N=C(/N)SC1CC(=O)N(c2cccc(Cl)c2)C1=O)c1cccs1 (configuration not stated) | 1 | 21.8 | 60.7* | 0.4 | · | -4.7
CCOC(=O)c1c(N)sc(C(O)(C(F)(F)F)C(F)(F)F)c1-c1ccc(Cl)cc1 | 0.4 | 27.2 | 86.3* | 0.1 | -0.569 | 62.5*
Clc1cccc(Oc2ncc(CN3CCOCC3)s2)c1 | 0.2 | -4.1 | 16.0 | 0.8 | -1.35 | 82.2*
COc1ccccc1-c1nc(S(=O)(=O)c2ccc(Cl)cc2)c(N(C)C)o1 | 1.1 | 0.5 | -28.7 | 1.3 | 2.75 | -14.9
CC1(C)CC(=O)C(C=NCCN2CCN(C(=O)c3ccc(Br)cc3)CC2)=C(O)C1 | · | 3.6 | · | · | -0.613 | ·
COC(=O)C1(CCSC)NC(c2ccco2)C2C(=O)N(C)C(=O)C21 (configuration not stated) | 0.4 | 2.8 | -5.6 | 1.1 | -1.49 | 60.4*
CCOC(=O)C1=C(C)Nc2ncnn2C1c1cc(OC)ccc1OC (configuration not stated) | 1 | 3.7 | 19.1 | 0.8 | 2.05 | -4.1
c1ccc(CN2CCN(c3nc(-c4ccccc4)nc4ccccc34)CC2)cc1 | 0.9 | 12.6 | 29.4 | 0.7 | -0.298 | 8.3
CC(=O)NC(Cc1c[nH]c2ccccc12)C(=O)NCc1ccc2c(c1)OCO2 (configuration not stated) | 0.6 | 3.4 | 22.8 | 0.8 | 0.182 | 39.9
COCCN1C(=O)C(=O)/C(=C(/O)c2cccc(S(=O)(=O)N(C)C)c2)C12C(=O)N(C)c1ccccc12 (configuration not stated) | 1.2 | 3.0 | 83.5* | 0.2 | 0.109 | -15.9
O=S1(=O)CCN2C(=N1)Sc1c2ccc2c1CCCC2 | 0.3 | · | -19.5 | 1.2 | 0.385 | 69.6*
SMILES | CYP2C19 act | Rev-RRE block | CYP2C9 inh | CYP2C9 act | Cav32 inh | CYP2C19 inhib
O=C(CCSc1nc2cc(Cl)ccc2o1)N1CCOCC1 | 0.7 | 4.3 | -17.4 | 1.2 | 0.462 | 35.0
Cc1ccc(CNC(=O)C(=O)NCC2OCCN2S(=O)(=O)c2cccs2)cc1 (configuration not stated) | · | · | · | · | -4.69* | ·
Cc1ccc(C)c(S(=O)(=O)N2C(=S)NC(=O)C2CC(C)C)c1 (configuration not stated) | 0.5 | -1.1 | 79.7* | 0.2 | 0.745 | 48.0
CSc1cccc(NC(=O)/C=C/c2ccccc2)c1 | 0.4 | 6.1 | -90.8 | 1.9 | -6.34* | 55.4*
Cc1ccc(C(=O)CSC2=C(C#N)C(c3ccco3)CC(=O)N2)c(C)c1 (configuration not stated) | 0.5 | -1.6 | 98.2* | 0 | -1.7 | 48.7
O=C(c1ccc(F)cc1)C1CCN(C(=O)c2ccncc2)CC1 | 0 | 2.2 | 96.6* | 0 | 0.0183 | 97.6*
CC(C)(O)CCCC(C)(O)c1ccc(C(=O)O)cc1O (configuration not stated) | · | · | · | · | 0.0082 | ·
COC(=O)CNC(=O)C1(C)C=CCN1C(=O)c1ccccc1 (configuration not stated) | · | · | · | · | 0.197 | ·
Cc1sc2ncnc(SCC(=O)c3cccs3)c2c1C | 0.8 | 6.4 | 59.9* | 0.4 | 1.27 | 22.6
Cc1ccc(S(=O)(=O)C(C#N)c2nc3ccccc3nc2N2CCCCC2)cc1 (configuration not stated) | 0.8 | · | 7.3 | 0.9 | · | 17.3
Cc1ccc(NC(=O)CCC(=O)NNC(=O)c2cccs2)c(C)c1 | 1.1 | 11.6 | -5.7 | 1.1 | -1.45 | -7.0
O=C(CN1C(=O)C2CCCN2c2ncc(Cl)cc21)NCc1ccc2c(c1)OCO2 (configuration not stated) | 0.6 | 4.0 | 15.9 | 0.8 | · | 40.3
Cc1cc2c3c(c1C)C1(C(=O)N3C(C)(C)CC2C)C(C#N)=C(N)Oc2cc(O)ccc21 (configuration not stated) | 1.1 | 9.0 | 0.3 | 1 | -3.07 | -5.7
CC12CC(NC(=O)N1c1ccc(C(=O)N3CCN(c4ccc(F)cc4)CC3)cc1)c1ccccc1O2 (configuration not stated) | 0.7 | -2.0 | 10.2 | 0.9 | -5.27* | 28.8
Cc1ccc(-c2nnn(CC(=O)N3CCCc4ccccc43)n2)cc1 | 0.9 | 14.0 | 38.6 | 0.6 | -4.69* | 12.1
Cc1nc2sc3c(NCc4ccco4)ncnc3c2c2c1COC(C)(C)C2 | · | 7.0 | · | · | -0.384 | ·
COc1ccc(CCNC(=O)c2cnn3c(C(F)F)cc(C)nc23)cc1OC | 0.5 | -0.3 | 46.9 | 0.5 | -0.0313 | 52.1*
CCc1ccc2[nH]c(=O)c(C(c3nnnn3CCOC)N3CCN(c4ccc(F)cc4)CC3)cc2c1 (configuration not stated) | 0 | 5.2 | 69.4* | 0.3 | -5.65* | 96.0*
O=c1[nH]c2cc(Cl)ccc2n1-c1ccccc1 | 0.5 | 0.3 | 13.6 | 0.9 | 1.09 | 50.1*
Nc1cc(Cl)ccc1Oc1ccccc1 | 0.7 | 3.6 | 8.5 | 0.9 | 0.93 | 29.3
COc1ccc(-c2noc(CCCC(=O)NCc3ccco3)n2)cc1OC | 0.9 | · | 13.1 | 0.9 | 1.45 | 12.9
C=CCn1c(SC2CCOC2=O)nc2sc(C)c(C)c2c1=O (configuration not stated) | · | -0.5 | · | · | 1.61 | ·
C=CCN1C(=O)CSc2ccc(C(=O)NCCC3=CCCCC3)cc21 | 0.7 | 8.1 | 51.6* | 0.5 | -3.75 | 25.7
O=C(Nc1ccccc1)N1CCN(c2cccc(C(F)(F)F)c2)CC1 | 0.4 | 15.4 | -100.0 | 2* | -3.91 | 58.3*
